Results reported in article PMC4433557 (ACS chemical biology, 2015).
Each block holds one molecule with its values, some of them ahead of it. Where a SMILES comes first, the peptide text is derived from it. Where no end group is shown, it is not given here. [ ]: non-standard residue; d: D form. Phe(4-F) = N[C@@H](Cc1ccc(F)cc1)C(=O)O; pS = N[C@@H](COP(=O)(O)O)C(=O)O; βAla = NCCC(=O)O

How the values were obtained:
[1] = biological target: BRCA1 (BRCT)2 (Homo sapiens, UniProt P38398); test: isothermal titration calorimetry with TR-; format: binding; conditions: ITC
[2] = tested on: phospho-CtIP and BRCA1 (BRCT)2; test: pull down-western of phospho-CtIP-myc from cell lysates with BRCA1; format: binding; conditions: synthesized peptide, increasing concentrations
[3] = biological target: BRCA1 (BRCT)2 (thioredoxin-(BRCT)2 fusion) (Homo sapiens, UniProt P38398); test: competition fluorescence polarization assay against FAM-β-A-pSPTF-NH2; format: binding
Outline: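 Competition fluorescence polarization: 20 nM FAM-β-A-pSPTF tracer plus 2.7 μM thioredoxin-(BRCT)2 fusion, titrated with variable concentrations of test peptide. IC50 obtained by fitting a four-parameter logistic equation.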

[4] = biological target: BACH1-derived tetrapeptide (Homo sapiens) (UniProt Q9BX63); conditions: cited from earlier work
Chain of BACH1-derived tetrapeptide (Homo sapiens) (Q9BX63 whole entry, looked up, tested part not stated): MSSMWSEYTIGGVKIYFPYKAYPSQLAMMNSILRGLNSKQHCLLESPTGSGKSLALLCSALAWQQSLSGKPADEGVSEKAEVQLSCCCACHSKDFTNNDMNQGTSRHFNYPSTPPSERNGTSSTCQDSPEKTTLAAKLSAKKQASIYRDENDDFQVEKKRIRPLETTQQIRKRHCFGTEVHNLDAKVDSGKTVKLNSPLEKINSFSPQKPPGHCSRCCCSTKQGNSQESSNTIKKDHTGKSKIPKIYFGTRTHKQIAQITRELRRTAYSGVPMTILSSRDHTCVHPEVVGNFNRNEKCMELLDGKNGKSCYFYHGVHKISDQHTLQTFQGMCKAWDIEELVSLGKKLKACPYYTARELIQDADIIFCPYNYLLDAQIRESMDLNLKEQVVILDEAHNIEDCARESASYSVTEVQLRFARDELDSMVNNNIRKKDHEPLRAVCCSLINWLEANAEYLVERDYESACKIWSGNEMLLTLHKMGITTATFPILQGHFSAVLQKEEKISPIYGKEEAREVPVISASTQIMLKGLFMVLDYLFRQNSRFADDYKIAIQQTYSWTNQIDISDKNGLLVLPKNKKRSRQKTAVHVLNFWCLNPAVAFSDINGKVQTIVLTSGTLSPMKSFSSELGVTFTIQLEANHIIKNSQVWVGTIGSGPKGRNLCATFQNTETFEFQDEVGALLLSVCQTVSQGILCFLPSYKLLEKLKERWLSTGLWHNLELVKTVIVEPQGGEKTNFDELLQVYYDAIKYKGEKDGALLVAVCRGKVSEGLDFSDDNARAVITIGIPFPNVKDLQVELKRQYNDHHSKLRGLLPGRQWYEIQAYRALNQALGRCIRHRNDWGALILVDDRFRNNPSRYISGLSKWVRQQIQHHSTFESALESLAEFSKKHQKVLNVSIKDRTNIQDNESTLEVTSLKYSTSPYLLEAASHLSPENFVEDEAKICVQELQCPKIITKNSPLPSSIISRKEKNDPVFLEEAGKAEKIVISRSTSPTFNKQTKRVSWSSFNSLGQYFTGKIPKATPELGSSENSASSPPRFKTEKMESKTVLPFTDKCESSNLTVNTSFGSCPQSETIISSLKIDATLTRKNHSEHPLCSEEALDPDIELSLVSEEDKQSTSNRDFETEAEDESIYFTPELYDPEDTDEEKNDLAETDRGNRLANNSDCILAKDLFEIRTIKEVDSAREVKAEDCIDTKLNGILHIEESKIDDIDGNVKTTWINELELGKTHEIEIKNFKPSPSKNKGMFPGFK

[5] = tested on: GST-BRCA1 (BRCT)2 S1655A; test: fluorescence polarization binding to GST-BRCA1; set-up: species or system human; conditions: FP; fluorescent peptides FAM-β-Ala-8.6 or FITC-BACH1 peptide
Outline: (§1)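 Direct fluorescence polarization of GST-BRCA1 (BRCT)2 point mutants and wild type, using either the labelled BACH1 phosphopeptide (FITC-[…]-NH2) or FAM-β-Ala-labelled test peptide as probe. KD for each mutant was determined by FP, then normalized to the wild-type GST-(BRCT)2 KD.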

[6] = tested on: GST-BRCA1 (BRCT)2 K1702M; test: fluorescence polarization binding to GST-BRCA1; set-up: species or system human; conditions: FP; FITC-BACH1 peptide
Outline: as §1

[7] = tested on: GST-BRCA1 (BRCT)2 E1698A; test: fluorescence polarization binding to GST-BRCA1; set-up: species or system human; conditions: FP; FITC-BACH1 peptide
Outline: as §1

[8] = tested on: GST-BRCA1 (BRCT)2 N1774A; test: fluorescence polarization binding to GST-BRCA1; set-up: species or system human; conditions: FP; FITC-BACH1 peptide
Outline: as §1

[9] = biological target: thioredoxin-(BRCT)2 fusion (human) (UniProt P38398); test: fluorescence polarisation
[10] = biological target: thioredoxin-(BRCT)2 fusion (human) (UniProt P38398); test: ITC
[11] = biological target: GST-BRCA1 (BRCT)2 K1702M (human) (UniProt P38398); test: fluorescence polarisation

IC50 [3]: 24 ± 2 µM
Molecule: CC[C@H](C)[C@H](NC(=O)[C@H](Cc1ccc(F)cc1)NC(=O)[C@H](CC(=O)O)NC(=O)[C@H](CC(N)=O)NC(=O)[C@H](CS)NC(=O)[C@H](CCSC)NC(C)=O)C(=O)N[C@@H](Cc1ccc(F)cc1)C(=O)N[C@@H](CCCNC(=N)N)C(=O)N[C@@H](CCCNC(=N)N)C(=O)N[C@@H](CO)C(=O)N[C@H](C(=O)N[C@@H](Cc1ccc(F)cc1)C(=O)N[C@@H](CCCNC(=N)N)C(=O)N[C@@H](C)C(N)=O)[C@@H](C)O [8.1] (Ac-MCND[Phe(4-F)]I[Phe(4-F)]RRST[Phe(4-F)]RA-NH2)

IC50 [3]: 49 ± 5 µM
Molecule: CC[C@H](C)[C@H](NC(=O)[C@H](Cc1ccc(F)cc1)NC(=O)[C@H](CC(=O)O)NC(=O)[C@H](CO)NC(=O)[C@H](CS)NC(=O)[C@H](CCSC)NC(C)=O)C(=O)N[C@@H](Cc1ccc(F)cc1)C(=O)N[C@@H](CO)C(=O)N[C@@H](CCCNC(=N)N)C(=O)N[C@@H](CCCNC(=N)N)C(=O)N[C@H](C(=O)N[C@@H](Cc1ccc(O)cc1)C(=O)N[C@H](C(=O)N[C@@H](Cc1ccc(F)cc1)C(N)=O)[C@@H](C)O)[C@@H](C)O [8.2] (Ac-MCSD[Phe(4-F)]I[Phe(4-F)]SRRTYT[Phe(4-F)]-NH2)

More lines, now with the values behind:

Molecule: 8.6 Nat: peptide 8.6 with the two 4FPhe substituted with Phe (MCTIDFDEYRFRKT)
binding after substitution of the two 4FPhe with Phe [1]: did not significantly abrogate binding
blocking of binding of phospho-CtIP and BRCA1 in cell lysates [2]: able to block the binding

Molecule: 8.6E8pS: mutant of peptide 8.6 containing the Glu to pSer mutation (MCTID[Phe(4-F)]D[pS]YR[Phe(4-F)]RKT)
fold lower KD than peptide 8.6 ([1]; 25 °C, pH 7.4, TR-(BRCT)2 20 uM, peptide 214 μM): 10 fold

Molecule: CSCC[C@H](NC(C)=O)C(=O)N[C@@H](CS)C(=O)N[C@@H](Cc1ccc(O)cc1)C(=O)N[C@@H](CC(=O)O)C(=O)N[C@@H](Cc1ccc(F)cc1)C(=O)N[C@@H](CC(=O)O)C(=O)N[C@H](C(=O)N[C@H](C(=O)N[C@@H](CC(N)=O)C(=O)N[C@@H](CC(=O)O)C(=O)N[C@@H](Cc1c[nH]cn1)C(=O)N[C@H](C(=O)N[C@@H](Cc1ccc(F)cc1)C(N)=O)[C@@H](C)O)[C@@H](C)O)[C@@H](C)O [8.5] (HELM PEPTIDE1{[ac].M.C.Y.D.[O=C([C@H](Cc1ccc(F)cc1)N[*:1])[*:2]].D.T.T.N.D.H.T.[O=C([C@H](Cc1ccc(F)cc1)N[*:1])[*:2]].[am]}$$$$V2.0)
IC50 [3]: 26 ± 2 µM

Molecule: BRCA1 BRCT2 (from UniProt P38398)
Kd [4]: 0.19 µM

Molecule: FITC-SRSTpSTPFNK-NH2 [pSer peptide]
binding to S1655A mutant versus wild type [5]: completely abolished recognition
binding to K1702M mutant versus wild type [6]: completely abolished recognition
change in affinity, E1698A versus wild type [7]: no significant change in affinity
change in affinity, N1774A versus wild type [8]: no significant change in affinity

Molecule: Y9A: Tyr to Ala mutant of peptide 8.6 (MCTID[Phe(4-F)]DEAR[Phe(4-F)]RKT)
competitive binding of alanine mutant relative to wild-type 8.6 ([3]; competition FP, TR-BRCA1 (BRCT)2 2.5 μM, FAM-β-Ala-pSPTF-NH2 20 nM): competed more effectively for binding than the wild-type 8.6

B1: peptide 8.6 (peptide)
peptide: MCTIDFDEYRFRKT
HELM: PEPTIDE1{[ac].M.C.T.I.D.[O=C([C@H](Cc1ccc(F)cc1)N[*:1])[*:2]].D.E.Y.R.[O=C([C@H](Cc1ccc(F)cc1)N[*:1])[*:2]].R.K.T.[am]}$$$$V2.0
SMILES: CC[C@H](C)[C@H](NC(=O)[C@@H](NC(=O)[C@H](CS)NC(=O)[C@H](CCSC)NC(C)=O)[C@@H](C)O)C(=O)N[C@@H](CC(=O)O)C(=O)N[C@@H](Cc1ccc(F)cc1)C(=O)N[C@@H](CC(=O)O)C(=O)N[C@@H](CCC(=O)O)C(=O)N[C@@H](Cc1ccc(O)cc1)C(=O)N[C@@H](CCCNC(=N)N)C(=O)N[C@@H](Cc1ccc(F)cc1)C(=O)N[C@@H](CCCNC(=N)N)C(=O)N[C@@H](CCCCN)C(=O)N[C@H](C(N)=O)[C@@H](C)O
IC50 [9]: 10 µM
Kd [10]: 3.7 µM
dH (printed as a magnitude; the paper calls it negative) [10]: 103 kJ/mol

Molecule: MCTID[Phe(4-F)]D[pS]YR[Phe(4-F)]RKT [peptide 8.6E8pS]
fold lower KD than peptide 8.6 [10]: 10 fold

Molecule: {FAM-βAla}-MCTIDFDEYRFRKT-NH2 [FAM-β-Ala-…-NH2]
fold reduction in binding against wild-type GST-BRCA1 (BRCT)2 [11]: 6 fold
